In brackets after ≈: the same amount, converted by molar mass. Activity calls are given as the source filed them. The calls are words filed in the database; no cut-off is given here.
Key:
[1] = Cytotoxicity against human BEAS2B cells after 24 hrs by resazurin assay; type: cell-based, BEAS-2B; settings: Homo sapiens, BEAS-2B
[2] = tested on: Candida albicans; experiment: Antifungal activity against azole-resistant Candida albicans MYA-1237 after 48 hrs in presence of posaconazole by checkerboard microdilution assay; type: functional; settings: MYA-1237, 48 h
Procedure, shortened: (§1)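 Checkerboard combinations of the aminoglycoside amphiphile with posaconazole against yeast strains, run in duplicate. Each agent's MIC is taken alone and in combination. The fractional inhibitory concentration index (FICI) is calculated to classify the interaction.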

[3] = tested on: Salmonella enterica; experiment: Antibacterial activity against Salmonella enterica ATCC 14028 by microdilution method; type: functional
Procedure, shortened: (§2)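 Broth microdilution MIC against the named bacterial strain, reported in μg/mL; each determination run at least in duplicate.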

[4] = Activity of AAC(6')-1e/APH(2'')-1a (unknown origin) assessed as compound acetylation activity by Ellman's method
[5] = tested on: Mycobacterium tuberculosis; experiment: Activity of Mycobacterium tuberculosis AAC(2')-1c assessed as compound acetylation activity by Ellman's method
[6] = tested on: Candida albicans; experiment: Antifungal activity against azole-resistant Candida albicans ATCC 10231 after 48 hrs in presence of posaconazole by checkerboard microdilution assay; type: functional; settings: ATCC 10231, 48 h; procedure, shortened: as §1
[7] = tested on: Candida albicans; experiment: Antifungal activity against azole-resistant Candida albicans MYA-1237 after 48 hrs by microbroth dilution method; type: functional; settings: MYA-1237, 48 h
Procedure, shortened: (§3)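 Yeast MIC by broth microdilution, run in duplicate. The aminoglycoside compounds are read as MIC-0 (complete inhibition). Azoles are read as MIC-2 (50% inhibition).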

[8] = tested on: Bacillus subtilis subsp. subtilis str. 168; experiment: Activity of Bacillus subtilis 168 APH(2'')-1a assessed as compound phosphorylation activity by Ellman's method
[9] = tested on: Klebsiella pneumoniae; experiment: Antibacterial activity against Klebsiella pneumoniae ATCC 27736 by microdilution method; type: functional; procedure, shortened: as §2
[10] = tested on: Acinetobacter baumannii; experiment: Antibacterial activity against Acinetobacter baumannii ATCC 19606 by microdilution method; type: functional; procedure, shortened: as §2
[11] = Hemolytic activity against mouse RBC at 7.8 ug/ml after 60 mins; type: ADME, cell-based, Erythrocyte; settings: red blood cells, read-out: Activity
[12] = tested on: Candida albicans; experiment: Antifungal activity against azole-resistant Candida albicans ATCC 64124 after 48 hrs in presence of posaconazole by checkerboard microdilution assay; type: functional; settings: ATCC 64124, 48 h; procedure, shortened: as §1
[13] = tested on: Candida albicans; experiment: Antifungal activity against azole-resistant Candida albicans ATCC 10231 after 48 hrs by microbroth dilution method; type: functional; settings: ATCC 10231, 48 h; procedure, shortened: as §3
[14] = Hemolytic activity against mouse RBC at 500 ug/ml after 60 mins; type: ADME, cell-based, Erythrocyte; settings: red blood cells, read-out: Activity
[15] = tested on: Candida albicans; experiment: Antifungal activity against azole-resistant Candida albicans ATCC 64124 assessed as cell death after 12 hrs by time-kill assay; type: functional, organism-based
Procedure, shortened: (§4)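 Time-kill assay on C. albicans ATCC 64124 cultures exposed to test compound at 1/2 MIC, MIC and higher concentrations. Amphotericin B at 1 μg/mL and a no-drug culture serve as controls. CFU are counted at intervals over 24 h.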

[16] = tested on: Staphylococcus aureus; experiment: Antibacterial activity against Staphylococcus aureus NRS382 (USA 100) by microdilution method; type: functional; procedure, shortened: as §2
[17] = Activity of Mycobacterium tuberculosis AAC(2')-1c/AAC(3)-4 (unknown origin)/Serratia marcescens AAC(6')-2d (unknown origin) assessed as compound conversion to 3'-monoacetylated product incubated for 20 hrs by TLC analysis
[18] = tested on: Candida albicans; experiment: Antifungal activity against azole-resistant Candida albicans ATCC 64124 after 48 hrs by microbroth dilution method; type: functional; settings: ATCC 64124, 48 h; procedure, shortened: as §3
[19] = tested on: Candida albicans; experiment: Antifungal activity against azole-resistant Candida albicans ATCC 64124 at MIC measured after 6 hrs by time-kill assay; type: functional; procedure, shortened: as §4
[20] = tested on: Candida albicans; experiment: Antifungal activity against azole-susceptible Candida albicans ATCC MYA-2876 after 48 hrs by microbroth dilution method; type: functional; settings: ATCC MYA-2876, 48 h; procedure, shortened: as §3
[21] = tested on: Candida albicans; experiment: Antifungal activity against azole-resistant Candida albicans ATCC 90819 after 48 hrs by microbroth dilution method; type: functional; settings: ATCC 90819, 48 h; procedure, shortened: as §3
[22] = Activity of Mycobacterium tuberculosis AAC(2')-1c/AAC(3)-4 (unknown origin) assessed as compound conversion to 3'-acetylated product incubated for 20 hrs by TLC analysis
[23] = tested on: Staphylococcus aureus; experiment: Antibacterial activity against methicillin-resistant Staphylococcus aureus by microdilution method; type: functional
Procedure, shortened: (§5)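 Broth microdilution MIC, in μg/mL, against a panel of Gram-positive and Gram-negative strains. Run at least in duplicate.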

[24] = Activity of Mycobacterium tuberculosis AAC(2')-1c/Serratia marcescens AAC(6')-2d assessed as compound conversion to 6'-monoacetylated product incubated for 20 hrs by TLC analysis
[25] = tested on: Candida albicans; experiment: Antifungal activity against azole-susceptible Candida albicans ATCC MYA-2310 after 48 hrs by microbroth dilution method; type: functional; settings: ATCC MYA-2310, 48 h; procedure, shortened: as §3
[26] = tested on: Staphylococcus aureus; experiment: Antibacterial activity against Staphylococcus aureus NRS385 (USA 300) by microdilution method; type: functional; procedure, shortened: as §5
[27] = tested on: Bacillus subtilis; experiment: Antibacterial activity against Bacillus subtilis 168 by microdilution method; type: functional; settings: subsp. subtilis str. 168; procedure, shortened: as §2
[28] = tested on: Escherichia coli; experiment: Antibacterial activity against Escherichia coli MC1061 by microdilution method; type: functional; procedure, shortened: as §5
[29] = tested on: A549; experiment: Cytotoxicity against human A549 cells after 24 hrs by resazurin assay; type: cell-based; settings: Homo sapiens, A549, 24 h
[30] = tested on: Listeria monocytogenes; experiment: Antibacterial activity against Listeria monocytogenes ATCC 19115 by microdilution method; type: functional; procedure, shortened: as §2
[31] = tested on: Serratia marcescens; experiment: Activity of Serratia marcescens AAC(6')-2d assessed as compound acetylation activity by Ellman's method
[32] = tested on: Candida albicans; experiment: Antifungal activity against azole-resistant Candida albicans ATCC 64124 assessed as cell membrane permeabilization at 1 times MIC after 1 hr by propidium iodide-staining based fluorescence microscopic analysis (reference value: <2%); type: functional
[33] = tested on: Candida albicans; experiment: Antifungal activity against azole-resistant Candida albicans ATCC 64124 assessed as cell membrane permeabilization at twice the MIC after 1 hr by propidium iodide-staining based fluorescence microscopic analysis (reference value: <2%); type: functional
[34] = tested on: Aspergillus nidulans; experiment: Antifungal activity against Aspergillus nidulans ATCC 38163 after 48 hrs by microbroth dilution method; type: functional; settings: ATCC 38163, 48 h
Procedure, shortened: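 Filamentous fungus MIC by broth microdilution, run in duplicate. All compounds are read as MIC-0 (complete inhibition).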

[35] = Activity of AAC(3)-4 (unknown origin)/Serratia marcescens AAC(6')-2d assessed as compound conversion to 3'-acetylated product incubated for 20 hrs by TLC analysis
[36] = tested on: Candida albicans; experiment: Antifungal activity against azole-resistant Candida albicans ATCC 90819 after 48 hrs in presence of posaconazole by checkerboard microdilution assay; type: functional; settings: ATCC 90819, 48 h; procedure, shortened: as §1
[37] = tested on: Candida albicans; experiment: Antifungal activity against azole-susceptible Candida albicans ATCC MYA-2310 after 48 hrs in presence of posaconazole by checkerboard microdilution assay; type: functional; settings: ATCC MYA-2310, 48 h; procedure, shortened: as §1
[38] = tested on: Candida albicans; experiment: Antifungal activity against azole-resistant Candida albicans ATCC 64124 at sub-MIC measured over 24 hrs by time-kill assay; type: functional, organism-based; procedure, shortened: as §4
[39] = tested on: Candida albicans; experiment: Antifungal activity against azole-susceptible Candida albicans ATCC MYA-2876 after 48 hrs in presence of posaconazole by checkerboard microdilution assay; type: functional; settings: ATCC MYA-2876, 48 h; procedure, shortened: as §1
[40] = tested on: Enterobacter cloacae; experiment: Antibacterial activity against Enterobacter cloacae ATCC 13047 by microdilution method; type: functional; procedure, shortened: as §2
[41] = Activity of AAC(3)-4 (unknown origin) assessed as compound acetylation activity by Ellman's method
[42] = tested on: Staphylococcus aureus; experiment: Antibacterial activity against Staphylococcus aureus NRS383 (USA 200) by microdilution method; type: functional; procedure, shortened: as §2
[43] = tested on: Pseudomonas aeruginosa; experiment: Antibacterial activity against Pseudomonas aeruginosa ATCC 27853 by microdilution method; type: functional; procedure, shortened: as §2
[44] = tested on: Candida albicans; experiment: Antifungal activity against azole-resistant Candida albicans MYA-1003 after 48 hrs by microbroth dilution method; type: functional; settings: MYA-1003, 48 h; procedure, shortened: as §3
[45] = tested on: Staphylococcus epidermidis; experiment: Antibacterial activity against Staphylococcus epidermidis ATCC 12228 by microdilution method; type: functional; procedure, shortened: as §2
[46] = tested on: Candida albicans; experiment: Antifungal activity against azole-resistant Candida albicans MYA-1003 after 48 hrs in presence of posaconazole by checkerboard microdilution assay; type: functional; settings: MYA-1003, 48 h; procedure, shortened: as §1
[47] = tested on: Mycobacterium tuberculosis; experiment: Activity of Mycobacterium tuberculosis Eis assessed as compound acetylation activity by Ellman's method

Q: Which IC50 [1] does the source give for CCCCCCCCCCCCCCSC[C@@H]1O[C@@H](O[C@@H]2[C@@H](O)[C@H](O[C@@H]3O[C@@H](CN)[C@H](O)[C@@H](O)[C@@H]3N)[C@@H](N)C[C@H]2N)[C@@H](O)[C@H](N)[C@H]1O (stereo in doubt) here?
A: > 62.5 µg/mL

Q: What about the MIC [2] of the same molecule?
A: 1 µg/mL

Q: What about the MIC [3] of the same molecule?
A: 32 µg/mL (≈ 46 µM)

Q: What about the Activity [4] of the same molecule?
A: inactive

Q: What about the Activity [5] of the same molecule?
A: inactive

Q: What about the MIC [6] of the same molecule?
A: 4 µg/mL

Q: And the MIC [7]?
A: 7.8 µg/mL (≈ 11.2 µM)

Q: What about the Activity [8] of the same molecule?
A: inactive

Q: What about the MIC [9] of the same molecule?
A: > 128 µg/mL

Q: What about the MIC [10] of the same molecule?
A: > 128 µg/mL

Q: And the hemolysis at 1 h, 7.8 ug/ml [11]?
A: 15%

Q: And the MIC [12]?
A: 1 µg/mL

Q: What about the MIC [13] of the same molecule?
A: 7.8 µg/mL (≈ 11.2 µM)

Q: And the hemolysis at 1 h, 500 ug/ml [14]?
A: 73%

Q: What about the Activity [15] of the same molecule?
A: Active

Q: What about the MIC [16] of the same molecule?
A: 32 µg/mL (≈ 46 µM)

Q: And the Activity [17]?
A: Active

Q: What about the MIC [18] of the same molecule?
A: 7.8 µg/mL (≈ 11.2 µM)

Q: And the LCK [19]?
A: >=2

Q: And the MIC [20]?
A: 7.8 µg/mL (≈ 11.2 µM)

Q: And the MIC [21]?
A: 15.6 µg/mL (≈ 22.4 µM)

Q: And the Activity [22]?
A: Active

Q: And the MIC [23]?
A: 32 µg/mL (≈ 46 µM)

Q: What about the Activity [24] of the same molecule?
A: Active

Q: What about the MIC [25] of the same molecule?
A: 7.8 µg/mL (≈ 11.2 µM)

Q: And the MIC [26]?
A: 16 µg/mL (≈ 23 µM)

Q: And the MIC [27]?
A: > 128 µg/mL

Q: And the MIC [28]?
A: > 128 µg/mL

Q: What about the IC50 [29] of the same molecule?
A: > 62.5 µg/mL

Q: And the MIC [30]?
A: 0.5 µg/mL (≈ 0.718 µM)

Q: And the Activity [31]?
A: inactive

Q: And the Activity [32]?
A: 84%

Q: And the Activity [33]?
A: 49%

Q: And the MIC [34]?
A: ≤ 1.95 µg/mL

Q: And the Activity [35]?
A: Active

Q: What about the MIC [36] of the same molecule?
A: 1 µg/mL

Q: And the MIC [37]?
A: 1 µg/mL

Q: What about the Activity [38] of the same molecule?
A: Active

Q: What about the MIC [39] of the same molecule?
A: 1 µg/mL

Q: What about the MIC [40] of the same molecule?
A: 128 µg/mL (≈ 184 µM)

Q: What about the Activity [41] of the same molecule?
A: inactive

Q: What about the MIC [42] of the same molecule?
A: 8 µg/mL (≈ 11.5 µM)

Q: And the MIC [43]?
A: 64 µg/mL (≈ 92 µM)

Q: And the MIC [44]?
A: 7.8 µg/mL (≈ 11.2 µM)

Q: What about the MIC [45] of the same molecule?
A: > 128 µg/mL

Q: What about the MIC [46] of the same molecule?
A: 2 µg/mL

Q: What about the Activity [47] of the same molecule?
A: inactive

— ChEMBL document CHEMBL3739331, “Synthesis and Bioactivities of Kanamycin B-Derived Cationic Amphiphiles” (J Med Chem, 2015)
